Test results as given in ChEMBL document CHEMBL1148398, “Design, synthesis, and biological evaluation of thio-containing compounds with serum HDL-cholesterol-elevating properties” (2004).

Tests used:
Type in all cases: functional
[1] = test system: Cricetinae gen. sp.; assay: Percent change in total plasma cholesterol following oral administration of compound in hypercholesterolemic hamsters at 100 mg/kg/day for 14 days
Summary of the method: (§1)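 Male Syrian Golden hamsters pre-fed chow plus 0.25% cholesterol for 2 weeks and kept on it. Dosed 100 mg/kg/day by oral gavage in 2% Tween 80/saline for 14 days. Serum total cholesterol and glycerol-blanked triglycerides read enzymatically; lipoproteins separated by FPLC with cholesterol measured in each fraction. % change versus vehicle controls; six per group, p < 0.05.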

[2] = test system: Cricetinae gen. sp.; assay: Percent change in triglycerides following oral administration of compound in hypercholesterolemic hamsters at 100 mg/kg/day for 14 days; summary of the method: as §1
[3] = test system: Cricetinae gen. sp.; assay: Percent change in very low-density lipoprotein cholesterol following oral administration of compound in hypercholesterolemic hamsters at 100 mg/kg/day for 14 days; summary of the method: as §1
[4] = test system: Cricetinae gen. sp.; assay: Percent change in high-density lipoprotein cholesterol following oral administration of compound in hypercholesterolemic hamsters at 100 mg/kg/day for 14 days; summary of the method: as §1
[5] = test system: Cricetinae gen. sp.; assay: Percent change in low-density lipoprotein cholesterol following oral administration of compound in hypercholesterolemic hamsters at 100 mg/kg/day for 14 days; summary of the method: as §1
[6] = test system: Rattus norvegicus; assay: Percent change in total plasma cholesterol following oral administration of compound in normal chow-fed rats at 100 mg/kg/day for 4 days
Summary of the method: (§2)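 Chow-fed male Sprague–Dawley CD rats, 60–80 g, gavaged 100 mg/kg/day for 4 days in 1.3% Tween 80/0.25% CMC. Fasted overnight, bled 24 h after the last dose. Total cholesterol and glycerol-blanked triglycerides read enzymatically; lipoproteins by FPLC with cholesterol per fraction. % change versus control; six per group, p < 0.05.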

[7] = test system: Rattus norvegicus; assay: Percent change in total plasma cholesterol in hypercholesterolemic rats dosed at 100 mg/kg/day for 8 days
[8] = test system: Rattus norvegicus; assay: Percent change in high-density lipoprotein cholesterol following oral administration of compound in normal chow-fed rats at 100 mg/kg/day for 4 days; summary of the method: as §2
[9] = test system: Rattus norvegicus; assay: Percent change in high-density lipoprotein cholesterol in hypercholesterolemic rats dosed at 100 mg/kg/day for 8 days
[10] = test system: Rattus norvegicus; assay: Percent change in low-density lipoprotein cholesterol following oral administration of compound in normal chow-fed rats at 100 mg/kg/day for 4 days; summary of the method: as §2
[11] = test system: Rattus norvegicus; assay: Percent change in triglycerides in hypercholesterolemic rats at a dose of 100 mg/kg/day for 8 days
[12] = test system: Rattus norvegicus; assay: Percent change in very low-density lipoprotein cholesterol following oral administration of compound in normal chow-fed rats at 100 mg/kg/day for 4 days; summary of the method: as §2
[13] = test system: Rattus norvegicus; assay: Percent change in triglycerides following oral administration of compound in normal chow-fed rats at 100 mg/kg/day for 4 days; summary of the method: as §2

| SMILES | Change [1] | Change [2] | Change [3] | Change [4] | Change [5] | Change [6] | Change [7] | Change [8] | Change [9] | Change [10] | Change [11] | Change [12] | Change [13] |
| --- | --- | --- | --- | --- | --- | --- | --- | --- | --- | --- | --- | --- | --- |
| CCN1CC(=O)N(c2c(C)cccc2Cl)C1=S | -32.2% | -77.1% | -74.4% | 13.8% | -39.1% | 79.8% | -34% | 62.9% | 222% | -35% | -20% | 41.4% | -57.1% |
| CCN1C(=S)N(c2cc(Cl)ccc2C)C(=O)C1OC (stereo not given) | 3.8% | -36.4% | -35.8% | 57.4% | -19% | 102.3% | 6% | 91.6% | 140% | 11.9% | -33% | 83.6% | -10.6% |
| COc1ccc(Cl)cc1N1C(=O)CON(C)C1=S | -7.9% | -26.5% | -32.6% | 23.5% | -20.2% | 67.7% | 44% | 71.3% | 78% | 8.6% | 7% | 25% | -7.4% |
| Cc1cccc(Cl)c1N1C(=O)CON(C)C1=S | -21.4% | 38.6% | 5.2% | -28.1% | -22.4% | 40.4% | -2.7% | 52.8% | 100% | 11.7% | -30% | 80.8% | -61.5% |
| CCN1CC(=O)N(c2ccc(C)cc2C)C1=S | 10.7% | 9.6% | 14.5% | 33.3% | -11.6% | 55.5% | 25% | 61.2% | 83% | 8.3% | -34% | 15.6% | -35.4% |
| CCN1CC(=O)N(c2cccc(Cl)c2Cl)C1=S | -8% | -12.3% | -5.9% | 0% | -8.1% | 89.6% | 11% | 85.3% | 98% | 20.4% | -23% | 57.9% | 18.3% |
| CCN1C(=S)N(CC(C)C)C(=O)C1c1ccccc1 (stereo not given) | – | – | – | – | – | -8.4% | 7% | -3.1% | 156% | -9.3% | 92% | 33.3% | -1.6% |
| CCN1CC(=O)N(c2ccc(OC(F)(F)F)cc2)C1=S | – | – | – | – | – | 197.6% | -1% | 71.4% | 265% | 127.5% | -72% | 543.5% | 2.8% |
| CCN1CC(=O)N(c2ccccc2C)C1=S | – | – | – | – | – | 52.1% | 76.5% | 54.3% | 164% | 18.7% | 38% | 0% | -25% |
| Cc1cc(Cl)ccc1N1C(=O)CON(C)C1=S | – | – | – | – | – | 51.4% | 4% | 53.4% | 221% | 20.8% | -38% | 114.7% | -4.3% |
| CCN1CC(=O)N(c2ccccc2C(C)C)C1=S | -5.9% | -10.1% | -4.5% | 19.5% | -41% | 111.4% | 71% | 90.6% | 201% | 24.6% | 10% | 73.7% | -27.5% |
| C=CCN1CC(=O)N(c2c(C)cccc2C)C1=S | – | – | – | – | – | 86% | -5% | 120.4% | 177% | -18.8% | -45% | -45.8% | -29.9% |
| Cc1ccc(Cl)cc1N1C(=O)CON(C)C1=S | – | – | – | – | – | 85.7% | 5.7% | 83.5% | 236% | 29.9% | -10% | 23.1% | -26.2% |
| CCc1cccc(C)c1N1C(=O)CN(CC)C1=S | – | – | – | – | – | 52.8% | -19% | 61.9% | 112% | -6.5% | -10% | -29.2% | -8.2% |
| CCN1CCC(=O)N(c2c(C)cccc2C)C1=S | -3% | 8.6% | 22.7% | 0.7% | 24% | 70.4% | 11% | 97.4% | 184% | 0% | -12% | -5.2% | -11.4% |
| CN1OCC(=O)N(c2ccc(Oc3ccccc3)cc2)C1=S | – | – | – | – | – | -13% | -25% | 0% | 102% | -20.5% | -43% | -9.1% | -20.5% |
| CCc1cccc(C(C)C)c1N1C(=O)CN(CC)C1=S | – | – | – | – | – | 30.9% | -62% | 48.7% | 54% | -22.3% | 5% | -50% | -12.2% |
| CCN1CCC(=O)N(c2ccc(Cl)cc2C)C1=S | 2% | -30.7% | 6.3% | 47.8% | -26.8% | 80.7% | 40% | 75.5% | 126% | 38.9% | -16% | -15% | -53.1% |
| CN1OCC(=O)N(c2cccc3c2CCC3)C1=S | – | – | – | – | – | 78.5% | -2% | 81.8% | 192% | 42.3% | -26% | 68% | -31.2% |
| Cc1cccc(C)c1N1C(=O)CN(C(C)C)C1=S | -3.1% | -7.3% | 8.9% | 1.7% | 17.2% | 56.1% | -25% | 71.2% | 146% | -5.8% | -43% | -10.5% | -42.9% |
| Cc1cccc(Cl)c1N1C(=O)CN(C)C1=S | – | – | – | – | – | 71.2% | 17% | 75.7% | 84% | 0% | -56% | 89.4% | -37.9% |
| CCN1C(=O)C(=O)N(c2c(C)cccc2C)C1=S | – | – | – | – | – | 138.2% | -21% | 114.4% | 186% | 73.2% | -48% | 409.7% | -32.8% |
| CCN1CCC(=O)N(c2c(C)cccc2Cl)C1=S | – | – | – | – | – | 45.4% | 23% | 45.5% | 199% | -1.1% | -16% | -5.3% | -35.7% |
| CCN1CC(=O)N(c2cc(F)ccc2C)C1=S | – | – | – | – | – | 95.2% | 35% | 102.4% | 112% | 14% | -36% | 131.6% | -6.3% |
| Cc1ccc(C)c(N2C(=O)CON(C)C2=S)c1 | -13.8% | -23.8% | -25.5% | 48.3% | -40.1% | 75.2% | 28% | 87.2% | 72% | 9.1% | 26% | 61.5% | -31.6% |
